Source: ChEMBL document CHEMBL4433211, “Discovery of the First-in-Class GSK-3β/HDAC Dual Inhibitor as Disease-Modifying Agent To Combat Alzheimer's Disease” (ACS Med Chem Lett, 2019)
Each block holds one compound with its values, some of them ahead of it. Calls of active or inactive are those of the source. No cut-off for these calls is given here.

Experiments:
SH-SY5Y [1] = test: Induction of neurogenesis in human SH-SY5Y cells assessed as upregulation of GAP43 mRNA at 10 uM incubated for 24 hrs by RT-PCR analysis; type: functional, cell-based
Procedure, shortened: (§1)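 SH-SY5Y cells treated 24 h (10 μM, or 1 μM for one parent compound; retinoic acid positive control); GAP43, N-myc and MAP-2 mRNA measured by RT-PCR, expressed as fold of control.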

SH-SY5Y [2] = test: Induction of neurogenesis in human SH-SY5Y cells assessed as upregulation of N-myc mRNA at 10 uM incubated for 24 hrs by RT-PCR analysis; type: functional, cell-based; procedure, shortened: as §1
SH-SY5Y [3] = test: Induction of neurogenesis in human SH-SY5Y cells assessed as upregulation of MAP-2 mRNA at 10 uM incubated for 24 hrs by RT-PCR analysis; type: functional, cell-based; procedure, shortened: as §1
SH-SY5Y [4] = test: Induction of neurogenesis in human SH-SY5Y cells assessed as stimulation of neurite outgrowth at 10 uM incubated for 72 hrs by phase contrast microscopic analysis; type: functional, cell-based
Procedure, shortened: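 SH-SY5Y cells treated 72 h at 10 μM, retinoic acid (10 μM) as positive control; neurite-bearing cells scored from images taken at 20× magnification.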

[5] = molecular target: T1, Glycogen synthase kinase-3 beta (Homo sapiens, UniProt P49841); test: Inhibition of human recombinant GSK3beta using GSM as substrate incubated for 30 mins by luminescence based assay
Target sequence in this assay (P49841 whole entry): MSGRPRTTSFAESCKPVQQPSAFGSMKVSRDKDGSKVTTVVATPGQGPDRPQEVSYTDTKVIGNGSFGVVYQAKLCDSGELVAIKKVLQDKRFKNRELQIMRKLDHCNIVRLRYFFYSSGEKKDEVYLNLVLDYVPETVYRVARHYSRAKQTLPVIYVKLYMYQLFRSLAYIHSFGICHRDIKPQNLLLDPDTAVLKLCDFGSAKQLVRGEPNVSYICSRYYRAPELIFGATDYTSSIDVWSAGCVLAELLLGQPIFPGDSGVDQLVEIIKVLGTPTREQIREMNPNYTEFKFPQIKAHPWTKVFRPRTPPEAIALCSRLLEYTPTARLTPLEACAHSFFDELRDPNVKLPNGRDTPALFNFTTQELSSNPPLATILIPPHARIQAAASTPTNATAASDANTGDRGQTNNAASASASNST

Histone deacetylase 1 [6] = molecular target: T2, Histone deacetylase 1 (Homo sapiens, UniProt Q13547); test: Inhibition of human recombinant his tagged HDAC1 expressed in baculovirus infected […] insect cells using tertbutyloxycarbonyl (Boc)-(Ac)-Lys-7-amino-4-methylcoumarin as substrate incubated for 1 hr by fluorescence based assay
T2 sequence (Q13547 whole entry): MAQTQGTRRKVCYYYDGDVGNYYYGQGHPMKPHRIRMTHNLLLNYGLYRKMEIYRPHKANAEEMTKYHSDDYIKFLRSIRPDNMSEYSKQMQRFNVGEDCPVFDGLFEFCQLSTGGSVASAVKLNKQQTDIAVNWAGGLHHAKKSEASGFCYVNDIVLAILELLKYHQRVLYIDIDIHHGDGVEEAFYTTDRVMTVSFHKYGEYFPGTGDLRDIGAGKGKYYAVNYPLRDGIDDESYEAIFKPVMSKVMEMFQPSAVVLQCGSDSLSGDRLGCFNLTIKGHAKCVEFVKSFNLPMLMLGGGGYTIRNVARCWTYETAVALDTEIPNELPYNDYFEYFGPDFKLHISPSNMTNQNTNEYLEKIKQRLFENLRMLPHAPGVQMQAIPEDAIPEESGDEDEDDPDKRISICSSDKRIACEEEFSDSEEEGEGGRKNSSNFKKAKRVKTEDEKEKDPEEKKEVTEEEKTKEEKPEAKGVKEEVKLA

[7] = molecular target: T3, Protein deacetylase HDAC6 (Homo sapiens, UniProt Q9UBN7); test: Inhibition of human recombinant his tagged HDAC6 expressed in baculovirus infected […] insect cells using batcp as substrate incubated for 1 hr by fluorescence based assay
T3 sequence (Q9UBN7 whole entry): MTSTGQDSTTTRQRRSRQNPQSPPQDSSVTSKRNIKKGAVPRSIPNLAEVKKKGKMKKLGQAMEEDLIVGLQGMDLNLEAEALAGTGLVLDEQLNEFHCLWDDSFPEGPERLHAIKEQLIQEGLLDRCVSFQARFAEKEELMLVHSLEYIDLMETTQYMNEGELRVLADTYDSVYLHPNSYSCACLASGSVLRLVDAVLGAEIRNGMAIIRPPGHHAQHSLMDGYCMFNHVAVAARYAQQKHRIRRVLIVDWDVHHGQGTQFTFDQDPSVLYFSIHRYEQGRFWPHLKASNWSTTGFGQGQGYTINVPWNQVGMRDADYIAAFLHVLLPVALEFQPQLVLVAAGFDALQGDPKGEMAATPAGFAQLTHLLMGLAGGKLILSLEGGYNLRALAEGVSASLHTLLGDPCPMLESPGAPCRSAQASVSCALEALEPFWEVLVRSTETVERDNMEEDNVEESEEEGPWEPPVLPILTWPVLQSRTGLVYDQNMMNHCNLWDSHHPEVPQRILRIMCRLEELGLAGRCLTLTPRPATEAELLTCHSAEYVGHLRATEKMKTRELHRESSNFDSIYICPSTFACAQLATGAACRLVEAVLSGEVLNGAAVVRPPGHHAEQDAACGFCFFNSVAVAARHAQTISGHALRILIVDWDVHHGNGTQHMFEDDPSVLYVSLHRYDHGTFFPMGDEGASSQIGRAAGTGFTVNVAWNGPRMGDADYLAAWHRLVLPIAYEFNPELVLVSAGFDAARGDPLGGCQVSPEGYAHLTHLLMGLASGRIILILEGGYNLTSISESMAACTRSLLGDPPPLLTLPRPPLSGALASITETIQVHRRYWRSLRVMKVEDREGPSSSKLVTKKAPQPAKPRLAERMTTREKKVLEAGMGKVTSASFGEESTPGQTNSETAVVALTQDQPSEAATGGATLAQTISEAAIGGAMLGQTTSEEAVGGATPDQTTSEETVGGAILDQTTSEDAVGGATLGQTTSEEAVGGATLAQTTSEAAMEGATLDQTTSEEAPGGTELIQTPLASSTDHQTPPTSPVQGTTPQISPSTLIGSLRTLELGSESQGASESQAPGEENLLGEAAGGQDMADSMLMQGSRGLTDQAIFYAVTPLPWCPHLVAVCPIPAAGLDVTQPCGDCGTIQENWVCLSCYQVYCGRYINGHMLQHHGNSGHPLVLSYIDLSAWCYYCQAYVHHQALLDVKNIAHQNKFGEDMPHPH

[8] = molecular target: T1, Glycogen synthase kinase-3 beta; test: Inhibition of GSK3beta in human SH-SY5Y cells assessed as reduction in copper-induced tau hyperphosphorylation at 10 mM preincubated for 1 hr followed by copper addition and measured after 26 hrs by ELISA; type: cell-based; details: in the assay text read “16 hrs” for “26 hrs”
Procedure, shortened: (§2)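 Differentiated SH-SY5Y cells pretreated 1 h with test agent (LiCl 10 mM reference; compounds 10 μM), then copper 400 μM for 16 h; cells scraped, phospho-tau quantified by immunoenzymatic assay at 450 nm; mean ± SEM.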
Target sequence in this assay (P49841 whole entry, looked up): as the sequence (P49841 whole entry) above

Histone deacetylase 1 [9] = molecular target: T2, Histone deacetylase 1; test: Inhibition of human recombinant his tagged HDAC1 expressed in baculovirus infected […] insect cells up to 30 uM using tertbutyloxycarbonyl (Boc)-(Ac)-Lys-7-amino-4-methylcoumarin as substrate incubated for 1 hr by fluorescence based assay
[10] = molecular target: T4, Protein deacetylase HDAC6 (Homo sapiens) (UniProt Q9UBN7); test: Inhibition of human recombinant his tagged HDAC6 expressed in baculovirus infected […] insect cells up to 30 uM using batcp as substrate incubated for 1 hr by fluorescence based assay
T4 sequence (whole entry): T3 sequence (Q9UBN7 whole entry)

[11] = molecular target: T1, Glycogen synthase kinase-3 beta; test: Inhibition of GSK3beta in human SH-SY5Y cells assessed as reduction in copper-induced tau hyperphosphorylation at 10 uM preincubated for 1 hr followed by copper addition and measured after 26 hrs by ELISA; type: cell-based; details: in the assay text read “16 hrs” for “26 hrs”; procedure, shortened: as §2
Target sequence in this assay (P49841 whole entry, looked up): as the sequence (P49841 whole entry) above

Microglia [12] = test: Immunomodulatory activity in LPS treated Wistar rat primary microglial cells assessed as decrease in NOS2 expression level at 5 to 50 uM incubated for 24 hrs by western blot analysis; type: functional, cell-based
Procedure, shortened: (§3)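 Primary microglial cells treated 24 h with LPS in presence or absence of test compound; NOS2, MRC1 and TREM2 protein assessed by Western blot, normalized to GAPDH.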

Microglia [13] = test: Immunomodulatory activity in LPS treated Wistar rat primary microglial cells assessed as decrease in MRC1 expression level at 5 to 50 uM incubated for 24 hrs by western blot analysis; type: functional, cell-based; procedure, shortened: as §3
Microglia [14] = test: Immunomodulatory activity in LPS treated Wistar rat primary microglial cells assessed as effect on TREM2 expression level at 5 to 50 uM incubated for 24 hrs by western blot analysis; type: functional, cell-based; procedure, shortened: as §3
[15] = molecular target: Histone deacetylase (Homo sapiens) (UniProt Q13547+O15379+Q9UBN7+Q92769+Q9UQL6+Q8WUI4+Q9BY41+Q96DB2+P56524+Q9UKV0+Q969S8); test: Synergistic inhibition of HDAC in human SH-SY5Y cells assessed as increase in acetylation of alpha-tubulin incubated for 30 hrs in presence of verinostat by Western blot analysis; type: cell-based
SH-SY5Y [16] = test: Synergistic neuroprotective activity against H2O2-induced cell death in human SH-SY5Y cells at 0.1 uM incubated for 24 hrs in presence of verinostat by MTS assay; type: functional, cell-based
Procedure, shortened: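 SH-SY5Y cells challenged 24 h with H2O2 (25 and 50 μM) in presence of compounds (0.1–10 μM), alone or as a two-compound combination; viability by MTS assay as % of control.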

[17] = system: Cerebellar granule neurone; test: Neuroprotective activity against 6-OHDA-induced cell death in Wistar rat primary cerebellar granule neurons at 20 uM preincubated for 6 hrs followed by 6-OHDA addition and measured after 24 hrs in presence of in presence of 5 uM verinostat by MTT assay; type: functional, cell-based
Procedure, shortened: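 Primary differentiated cerebellar granule neurons challenged with 6-OHDA with or without test compound; viability assessed; mean ± SE of at least 3 experiments in quadruplicate, one-way ANOVA with Bonferroni post hoc test.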

SMILES: CC1=C(/C=C/C(C)=C/C=C/C(C)=C/C(=O)O)C(C)(C)CCC1
Activity (SH-SY5Y [1]): Active
Activity (SH-SY5Y [2]): Active
Activity (SH-SY5Y [3]): Active
Activity (SH-SY5Y [4]): Active

IC50 [5]: 20 µM
IC50 (Histone deacetylase 1 [6]): 3.75 µM
IC50 [7]: 18.1 µM
SMILES: O=C(CCNC(=S)Nc1ccc2c(c1)C(=O)NC2=O)NO

inhibition [8]: Active
SMILES: [Cl-].[Li+]

IC50 [5]: 20.2 µM
inhibition (Histone deacetylase 1 [9]): inactive
inhibition [10]: inactive
inhibition [11]: Active
inhibition [15]: inactive
SMILES: O=C1NC(=O)c2ccccc21 [PHTHALIMIDE]
Activity (SH-SY5Y [1]): Active
Activity (SH-SY5Y [2]): inactive
Activity (SH-SY5Y [3]): Active
Activity (SH-SY5Y [4]): Active
Activity (Microglia [12]): Active
Activity (Microglia [13]): Active
Activity (Microglia [14]): inactive
Activity (SH-SY5Y [16]): inactive
Activity [17]: Active
